ChEMBL document CHEMBL2417398, “Synthesis, antileishmanial activity and structure-activity relationship of 1-N-X-phenyl-3-N'-Y-phenyl-benzamidines” (Eur J Med Chem, 2013)

Key:
Leishmania amazonensis = assay: Antileishmanial activity against Leishmania amazonensis MHOM/BR/77/LTB0016 promastigotes after 24 hrs by cell counting; format: functional, organism-based
In short: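 L. amazonensis MHOM/BR/77/LTB0016 promastigotes grown at 25 °C in LIT medium with 10% (v/v) heat-inactivated FCS, harvested in late log phase and set to 4 x 10^6 /mL. Drugs in DMSO (up to 1.6% v/v) at 160 to 5 μg/mL for 24 h. Surviving parasites counted in a Neubauer chamber. Inhibition taken against DMSO and untreated controls. IC50 from linear regression of % inhibition versus log concentration.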

Leishmania chagasi = assay: Antileishmanial activity against Leishmania chagasi promastigotes after 24 hrs by cell counting; format: functional, organism-based
In short: (§1)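 Promastigotes given drugs in DMSO (at most 1.6% v/v) over 160 to 5 μg/mL for 24 h. Remaining parasites counted in a Neubauer chamber and % inhibition set against DMSO-only and parasite-only controls. IC50 derived by linear regression of % inhibition against log drug concentration.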

Leishmania braziliensis = assay: Antileishmanial activity against Leishmania braziliensis promastigotes after 24 hrs by cell counting; format: functional, organism-based; in short: as §1
[1] = Cytotoxicity against macrophages (unknown origin) at 320 ug/ml; format: cell-based; conditions: macrophage
[2] = Leishmania amazonensis, MHOM/BR/77/LTB0016, 24 h

Compound | logIC50 (Leishmania amazonensis; [2]) | further results
COc1ccc(/C(=N/c2ccccc2)Nc2cccc(Cl)c2)cc1 | 1.11 | –
COc1ccc(/C(=N/c2ccccc2)Nc2ccc(F)cc2)cc1 | 1.43 | –
COc1ccc(/C(=N/c2ccccc2)Nc2cccc(F)c2)cc1 | 1.62 | –
COc1ccc(/C(=N/c2ccccc2)Nc2ccc(Br)cc2)cc1 | 1.34 | –
COc1ccc(/C(=N/c2ccccc2)Nc2cccc(OC)c2)cc1 | 1.68 | –
COc1ccc(/C(=N/c2ccccc2)Nc2ccc([N+](=O)[O-])cc2)cc1 | 1.22 | –
COc1ccc(/C(=N/c2ccccc2)Nc2cccc([N+](=O)[O-])c2)cc1 | 2.59 | –
COc1ccc(/C(=N/c2ccccc2)Nc2ccc(O)cc2)cc1 | 2.51 | –
COc1ccc(/C(=N/c2ccccc2)Nc2cccc(O)c2)cc1 | 2.65 | –
COc1ccc(/C(=N/c2ccccc2)Nc2ccc(C)cc2)cc1 | 2.42 | –
COc1ccc(/C(=N/c2ccccc2)Nc2cccc(C)c2)cc1 | 2.42 | –
COc1ccc(/C(=N/c2ccccc2)Nc2ccc(S(N)(=O)=O)cc2)cc1 | 1.79 | –
COc1ccc(/C(=N/c2ccccc2)Nc2ccc(Cl)c([N+](=O)[O-])c2)cc1 | 1.1 | –
COc1ccc(/C(=N/c2ccccc2)Nc2ccccc2)cc1 [listing 1 of 2 here] | 1.9 | logIC50 (Leishmania chagasi; Leishmania chagasi, 24 h): 2.76; logIC50 (Leishmania braziliensis; Leishmania braziliensis, 24 h): 2.05
COc1ccc(/N=C(\Nc2ccccc2)c2ccc(OC)cc2)cc1 [listing 1 of 2 here] | 1.82 | logIC50 (Leishmania chagasi; Leishmania chagasi, 24 h): 2.04; logIC50 (Leishmania braziliensis; Leishmania braziliensis, 24 h): 1.42
COc1ccc(/N=C(\Nc2ccc(OC)cc2)c2ccccc2)cc1 [listing 1 of 2 here] | 1.62 | logIC50 (Leishmania chagasi; Leishmania chagasi, 24 h): > 3; logIC50 (Leishmania braziliensis; Leishmania braziliensis, 24 h): 2.13
COc1cccc(/C(=N/c2ccccc2)Nc2ccccc2)c1 | 2.56 | –
COc1ccc(/N=C(\Nc2ccccc2)c2ccccc2)cc1 | 2.8 | –
COc1ccc(/N=C(\Nc2ccccc2)c2cccc(OC)c2)cc1 | 2.57 | –
COc1ccc(/N=C(\Nc2ccccc2)c2ccc(OC)cc2)cc1 [listing 2 of 2 here] | – | logIC50 (Leishmania amazonensis): 2.8; logIC50 (Leishmania chagasi): 1.95; logIC50 (Leishmania braziliensis): 1.52; Activity [1]: 15%
COc1ccc(/N=C(\Nc2ccc(OC)cc2)c2ccccc2)cc1 [listing 2 of 2 here] | – | logIC50 (Leishmania amazonensis): 2.24; logIC50 (Leishmania chagasi): 2.25; logIC50 (Leishmania braziliensis): 2.25; Activity [1]: 100%
COc1ccc(/N=C(\Nc2ccc(OC)cc2)c2ccc(OC)cc2)cc1 | > 3 | –
COc1ccc(/N=C(\Nc2ccccc2)c2ccc3c(c2)OCO3)cc1 | 1.6 | –
COc1ccc(/C(=N/c2ccccc2)Nc2ccc(Cl)cc2)cc1 | 1.9 | –
COc1ccc(/C(=N/c2ccccc2)Nc2ccccc2)cc1 [listing 2 of 2 here] | – | logIC50 (Leishmania amazonensis): 1.85; logIC50 (Leishmania chagasi): 1.91; logIC50 (Leishmania braziliensis): 1.9; Activity [1]: Non-toxic
N=C(N)c1ccc(OCCCCCOc2ccc(C(=N)N)cc2)cc1 [PENTAMIDINE] | 1.05 | logIC50 (Leishmania chagasi; Leishmania chagasi, 24 h): 1.76; logIC50 (Leishmania braziliensis; Leishmania braziliensis, 24 h): 1.36; Activity [1]: 100%
